# From ChEMBL document CHEMBL1123211, “Correspondence analysis applied to steroid receptor binding” (J Med Chem, 1986)
# Target: T1, Glucocorticoid receptor (Homo sapiens) (UniProt P04150)
# T1 sequence (whole entry): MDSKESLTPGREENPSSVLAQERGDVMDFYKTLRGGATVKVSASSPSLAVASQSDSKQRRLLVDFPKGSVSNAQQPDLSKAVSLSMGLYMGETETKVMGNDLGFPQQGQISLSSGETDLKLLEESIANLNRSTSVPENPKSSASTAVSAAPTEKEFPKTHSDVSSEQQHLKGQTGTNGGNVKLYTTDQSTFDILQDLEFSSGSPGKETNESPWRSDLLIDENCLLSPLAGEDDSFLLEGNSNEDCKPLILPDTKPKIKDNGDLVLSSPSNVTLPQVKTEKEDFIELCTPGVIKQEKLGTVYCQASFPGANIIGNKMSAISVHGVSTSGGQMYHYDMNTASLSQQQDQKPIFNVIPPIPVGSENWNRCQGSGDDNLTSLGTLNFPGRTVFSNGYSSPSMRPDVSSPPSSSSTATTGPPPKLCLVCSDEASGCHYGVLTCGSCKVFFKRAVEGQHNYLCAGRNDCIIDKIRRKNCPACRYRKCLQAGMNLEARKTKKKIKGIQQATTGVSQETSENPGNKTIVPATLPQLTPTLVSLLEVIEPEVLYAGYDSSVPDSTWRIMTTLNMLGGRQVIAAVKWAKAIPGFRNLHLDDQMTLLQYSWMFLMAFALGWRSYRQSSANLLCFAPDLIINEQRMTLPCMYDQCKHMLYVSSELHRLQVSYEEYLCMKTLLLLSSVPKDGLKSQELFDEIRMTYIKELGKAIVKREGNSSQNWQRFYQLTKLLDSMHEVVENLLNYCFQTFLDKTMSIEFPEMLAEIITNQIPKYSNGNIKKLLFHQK
# Assay: Relative binding affinity against glucocorticoid receptor
# Summary of the method: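 Competitive binding: each steroid incubated with receptor-containing cytosol and a radiolabelled marker selective for the receptor. Bound radioactivity separated by dextran-coated charcoal adsorption. The unlabelled radioligand standard curve used 9-10 concentrations; test steroids used 5-6. RBA = 100 × (radioligand conc for 50% displacement ÷ steroid conc for 50% displacement), with reference hormone set to 100. Mean of ≥3 experiments.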
row,Structure (SMILES),Relative binding affinity
1,C[C@]12CCC3=C4CCC(=O)C=C4CC[C@H]3[C@@H]1CC[C@@H]2O,1.6
2,C#C[C@]1(O)CCC2C3CCC4=CC(=O)CCC4=C3CCC21C (stereo partly specified),5.7
3,CC12CCC3=C4CCC(=O)C=C4CCC3C1CC[C@]2(C)O (stereo partly specified),6
4,C#C[C@]1(O)CC[C@H]2[C@@H]3CCC4=CC(=O)CCC4=C3C=C[C@@]21CC,77
5,CCC12CCC3C4CCC(=O)C=C4CCC3C1CC[C@@H]2O (stereo partly specified),2.1
6,CCC12C=CC3=C4CCC(=O)C=C4CCC3C1CC[C@@H]2O (stereo partly specified),20
7,CC12CCC3C4CCC(=O)C=C4CCC3C1CC[C@@]21CCS(=O)O1 (stereo partly specified),0.4
8,CC1(C)CC2C(=C3CCC(=O)C=C31)C=CC1(C)C2CC[C@]1(C)O (stereo partly specified),1.2
9,C[C@]1(O)CC[C@H]2[C@@H]3CCC4=CC(=O)CCC4=C3C=C[C@@]21C (stereo in doubt; 12),26
10,CC12C=CC3=C4CCC(=O)C=C4CCC3C1CC[C@@]21CCS(=O)O1 (stereo partly specified),35
11,CC1=C2CCC3C(=C2CCC1=O)C=CC1(C)C3CC[C@]1(C)O (stereo partly specified),0.5
12,CC12CCC3=C4CCC(=O)C=C4CCC3C1CC[C@@]21CCS(=O)O1 (stereo partly specified),23
13,CC12CCC3=C4CCC(=O)C=C4CCC3C1CC[C@@]21CCC(=O)O1 (stereo partly specified),17
14,CC12C=CC3=C4CCC(=O)C=C4CCC3C1CCC2=O (stereo unspecified),< 0.1
15,C[C@]1(O)CC[C@H]2[C@@H]3CCC4=CC(=O)CCC4=C3C=C[C@@]21C (stereo in doubt; 39),26
16,C#C[C@]1(O)CCC2C3CCC4=CC(=O)CCC4=C3C=CC21CCC (stereo partly specified),6.4
17,CCCC12C=CC3=C4CCC(=O)C=C4CCC3C1CC[C@@H]2O (stereo partly specified),6
18,C[C@@H]1CC2=CC(=O)CC[C@@H]2[C@H]2CC[C@@]3(C)[C@@H](CC[C@]3(C)O)[C@@H]21,1.4
19,CC(=O)[C@H]1CCC2C3CCC4=CC(=O)CCC4=C3CCC21C (stereo partly specified),5.1
20,C[C@@H]1CC2=CC(=O)CCC2=C2CCC3(C)C(CC[C@]3(C)O)C21 (stereo partly specified),6.1
21,C#C[C@]1(O)CCC2C3CCC4=CC(=O)CCC4=C3CCC21CC (stereo partly specified),17
22,CCC12CCC3=C4CCC(=O)C=C4CCC3C1CC[C@@H]2O (stereo partly specified),5.1
23,CC12C=CC3=C4CCC(=O)C=C4CCC3C1CCC2 (stereo unspecified),0.5

row,Structure (SMILES),Relative binding affinity
1,C#C[C@]1(O)CC[C@H]2[C@@H]3CCC4=CC(=O)CCC4=C3C=C[C@@]21C,11
2,CC(=O)[C@H]1CC[C@H]2[C@@H]3CCC4=CC(=O)CC[C@@H]4[C@H]3CC[C@]12C,0.6
3,CCC12C=CC3=C4CCC(=O)C=C4C[C@@H](C)C3C1CC[C@]2(C)O (stereo partly specified),145
4,C[C@@H]1CC2=CC(=O)CCC2=C2C=CC3(C)C(CC[C@]3(C)O)C21 (stereo partly specified),22
5,CC(=O)[C@@]1(C)CCC2C3CCC4=CC(=O)CCC4=C3CCC21C (stereo partly specified),4.5
6,CC12CCC3C4CCC(=O)C=C4CCC3C1CC[C@@]21CCC(=O)O1 (stereo partly specified),0.1
7,CC12C=CC3=C4CCCC=C4CCC3C1CC[C@]2(C)O (stereo partly specified),0.3
8,CCC12C=CC3=C4CCC(=O)C=C4CCC3C1CC[C@]2(C)O (stereo partly specified),155
9,C#C[C@]1(O)CCC2C3CCC4=CC(=O)CCC4=C3CCC21CCC (stereo partly specified),5.5
10,CCCC12CCC3=C4CCC(=O)C=C4CCC3C1CC[C@@H]2O (stereo partly specified),1.9
11,C[C@]1(O)CC[C@H]2[C@@H]3CCC4=CC(=O)CC[C@@H]4[C@H]3CC[C@@]21C,1.5
12,CC1(C)CC2=C3C=CC4(C)C(CC[C@]4(C)O)C3CCC2=CC1=O (stereo partly specified),0.4
13,CC(=O)[C@@]1(C)CCC2C3CCC4=CC(=O)CCC4=C3C=CC21C (stereo partly specified),2.4
14,C#C[C@]1(O)CCC2C3CCC4=CC(=O)CCC4C3CCC21CCC (stereo partly specified),9.8
15,CC12C=CC3=C4CC(=O)CC=C4CCC3C1CC[C@]2(C)O (stereo partly specified),68
16,CC1CC2=C3C=CC4(C)C(CC[C@]4(C)O)C3CCC2=CC1=O (stereo partly specified),1.5
17,CC12C=CC3=CCCCC3C1CC[C@]2(C)O (stereo partly specified),38
18,CC(=O)[C@H]1CCC2C3CCC4=CC(=O)CCC4=C3C=CC21C (stereo partly specified),1.5
19,C#C[C@]1(O)CCC2C3CCC4=CC(=O)CCC4C3CCC21CC (stereo partly specified),14
20,CCCC12CCC3C4CCC(=O)C=C4CCC3C1CC[C@@H]2O (stereo partly specified),2.1
21,CC12C=CC3=C4CCC(=O)C=C4CCC3C1CC[C@@]21CCC(=O)O1 (stereo partly specified),62
22,CC(=O)[C@@]1(C)CCC2C3CCC4=CC(=O)CCC4C3CCC21C (stereo partly specified),0.7
23,C[C@]12CC[C@H]3[C@@H](CCC4=CC(=O)CC[C@@H]43)[C@@H]1CC[C@@H]2O,0.5
